Our source for the solubility, MIC and ED99 values is ChEMBL document CHEMBL1136943, “Nocathiacin analogs: Synthesis and antibacterial activity of novel water-soluble amides” (Bioorg Med Chem Lett, 2009).

Molecules are shown by their SMILES. Converted amounts (≈) assume the structure as drawn. Where only a bound is given, the exact number is not on record here.

The nature of data set [1]: Aqueous solubility by lyophilization solubility assay. In kind it is physicochemical. The method, boiled down:
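Amorphous powders from lyophilized material, as TFA salts; aqueous solubility measured by nephelometry.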

For data set [2], the system named is Staphylococcus aureus. Kind of data set: Antibacterial activity against Staphylococcus aureus MB2865 in liquid culture by turbidity method. Format: functional. The essentials:
(§1)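 MIC is the lowest concentration giving 100% inhibition of bacterial growth in liquid culture, read by turbidity.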

The test system of another data set is Streptococcus pneumoniae. Kind of data set: Antibacterial activity against Streptococcus pneumoniae CL2883 in liquid culture by turbidity method. In kind it is functional. The method, boiled down: as §1
The test system of a further data set is Enterococcus faecalis. Kind of data set: Antibacterial activity against Enterococcus faecalis C21560 in liquid culture by turbidity method. Format: functional. The method, boiled down: as §1
In data set [3] the test system is Staphylococcus aureus. Kind of data set: Antibacterial activity against Staphylococcus aureus infected in mouse model assessed as reduction of >= 2 log 10 cfu kidney burden. In kind it is functional. The essentials: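 Systemic S. aureus infection mouse model (SATOA). Compounds were given iv; […]. Kidney bacterial burden (cfu) was compared with untreated control. ED99 is the dose giving a reduction of at least 2 log10 cfu in kidney burden.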

As to `CO/C(C)=C1/NC(=O)[C@H]([C@@H](C)O)NC(=O)c2csc(n2)-c2cc(O)c(-c3nc(C(=O)NCCNC(=O)CN4CCOCC4)cs3)nc2-c2csc(n2)[C@@H]2COC(=O)c3c4c5c(cccc5n3O)COC(=O)[C@@H](O[C@H]3C[C@](C)(O)[C@H](N(C)C)[C@H](C)O3)[C@@H](OC4)[C@H](NC(=O)c3csc1n3)c1nc(cs1)C(=O)N2.O=C(O)C(F)(F)F`, the solubility (as a rule, the dissolved amount per volume that the medium holds) in data set [1] is over 10000 µg/mL.
For `CO/C(C)=C1/NC(=O)[C@H]([C@@H](C)O)NC(=O)c2csc(n2)-c2cc(O)c(-c3nc(C(=O)NCCN)cs3)nc2-c2csc(n2)[C@@H]2COC(=O)c3c4c5c(cccc5n3O)COC(=O)[C@@H](O[C@H]3C[C@](C)(O)[C@H](N(C)C)[C@H](C)O3)[C@@H](OC4)[C@H](NC(=O)c3csc1n3)c1nc(cs1)C(=O)N2`, the MIC (in general, the least concentration at which growth counts as inhibited) is 0.5 µg/mL (≈ 0.354 µM) against Staphylococcus aureus [2], 0.06 µg/mL (≈ 0.0425 µM) against Streptococcus pneumoniae and 2 µg/mL (≈ 1.42 µM) in the data set with Enterococcus faecalis.
In the case of `CO/C(C)=C1/NC(=O)[C@H]([C@@H](C)O)NC(=O)c2csc(n2)-c2cc(O)c(-c3nc(C(=O)N4CCN(CC(=O)N(C)C)CC4)cs3)nc2-c2csc(n2)[C@@H]2COC(=O)c3c4c5c(cccc5n3O)COC(=O)[C@@H](O[C@H]3C[C@](C)(O)[C@H](N(C)C)[C@H](C)O3)[C@@H](OC4)[C@H](NC(=O)c3csc1n3)c1nc(cs1)C(=O)N2`, the MIC against Staphylococcus aureus [2] is 0.12 µg/mL (≈ 0.0788 µM); in the data set on Streptococcus pneumoniae it was 0.0038 µg/mL (≈ 0.0025 µM); in the data set with Enterococcus faecalis, 0.25 µg/mL (≈ 0.164 µM).
The compound `CO/C(C)=C1/NC(=O)[C@H]([C@@H](C)O)NC(=O)c2csc(n2)-c2cc(O)c(-c3nc(C(=O)NCCNCC(O)CO)cs3)nc2-c2csc(n2)[C@@H]2COC(=O)c3c4c5c(cccc5n3O)COC(=O)[C@@H](O[C@H]3C[C@](C)(O)[C@H](N(C)C)[C@H](C)O3)[C@@H](OC4)[C@H](NC(=O)c3csc1n3)c1nc(cs1)C(=O)N2.O=C(O)C(F)(F)F` (stereo partly specified) returned a solubility in data set [1] of 10000 µg/mL.
The compound `CO/C(C)=C1/NC(=O)[C@H]([C@@H](C)O)NC(=O)c2csc(n2)-c2cc(O)c(-c3nc(C(=O)NCCCN4CCN(C)CC4)cs3)nc2-c2csc(n2)[C@@H]2COC(=O)c3c4c5c(cccc5n3O)COC(=O)[C@@H](O[C@H]3C[C@](C)(O)[C@H](N(C)C)[C@H](C)O3)[C@@H](OC4)[C@H](NC(=O)c3csc1n3)c1nc(cs1)C(=O)N2.O=C(O)C(F)(F)F` returned a solubility in data set [1] of over 10000 µg/mL.
On to `CO/C(C)=C1/NC(=O)[C@H]([C@@H](C)O)NC(=O)c2csc(n2)-c2cc(O)c(-c3nc(C(=O)NCC(=O)N4CCN(C)CC4)cs3)nc2-c2csc(n2)[C@@H]2COC(=O)c3c4c5c(cccc5n3O)COC(=O)[C@@H](O[C@H]3C[C@](C)(O)[C@H](N(C)C)[C@H](C)O3)[C@@H](OC4)[C@H](NC(=O)c3csc1n3)c1nc(cs1)C(=O)N2`, for which the values for the MIC against Staphylococcus aureus [2], with Streptococcus pneumoniae and with Enterococcus faecalis were 0.0038 µg/mL (≈ 0.00252 µM), 0.00048 µg/mL (≈ 0.000318 µM) and 0.03 µg/mL (≈ 0.0199 µM), respectively. The ED99 in the data set on Staphylococcus aureus [3] came out at 0.13 mg/kg.
In turn, `CO/C(C)=C1/NC(=O)[C@H]([C@@H](C)O)NC(=O)c2csc(n2)-c2cc(O)c(-c3nc(C(=O)NCCNC(N)=O)cs3)nc2-c2csc(n2)[C@@H]2COC(=O)c3c4c5c(cccc5n3O)COC(=O)[C@@H](O[C@H]3C[C@](C)(O)[C@H](N(C)C)[C@H](C)O3)[C@@H](OC4)[C@H](NC(=O)c3csc1n3)c1nc(cs1)C(=O)N2.O=C(O)C(F)(F)F` gave a solubility in data set [1] of under 10000 µg/mL.
`CO/C(C)=C1/NC(=O)[C@H]([C@@H](C)O)NC(=O)c2csc(n2)-c2cc(O)c(-c3nc(C(=O)NCCCN(C)C)cs3)nc2-c2csc(n2)[C@@H]2COC(=O)c3c4c5c(cccc5n3O)COC(=O)[C@@H](O[C@H]3C[C@](C)(O)[C@H](N(C)C)[C@H](C)O3)[C@@H](OC4)[C@H](NC(=O)c3csc1n3)c1nc(cs1)C(=O)N2.O=C(O)C(F)(F)F` yielded a solubility in data set [1] of over 10000 µg/mL.
Consider `CO/C(C)=C1/NC(=O)[C@H]([C@@H](C)O)NC(=O)c2csc(n2)-c2cc(O)c(-c3nc(C(=O)NCCN)cs3)nc2-c2csc(n2)[C@@H]2COC(=O)c3c4c5c(cccc5n3O)COC(=O)[C@@H](O[C@H]3C[C@](C)(O)[C@H](N(C)C)[C@H](C)O3)[C@@H](OC4)[C@H](NC(=O)c3csc1n3)c1nc(cs1)C(=O)N2.O=C(O)C(F)(F)F`, for which the solubility in data set [1] was over 10000 µg/mL.
Compound `CO/C(C)=C1/NC(=O)[C@H]([C@@H](C)O)NC(=O)c2csc(n2)-c2cc(O)c(-c3nc(C(=O)NCCN(C)C)cs3)nc2-c2csc(n2)[C@@H]2COC(=O)c3c4c5c(cccc5n3O)COC(=O)[C@@H](O[C@H]3C[C@](C)(O)[C@H](N(C)C)[C@H](C)O3)[C@@H](OC4)[C@H](NC(=O)c3csc1n3)c1nc(cs1)C(=O)N2.O=C(O)C(F)(F)F` yielded a solubility in data set [1] of over 10000 µg/mL.
`CO/C(C)=C1/NC(=O)[C@H]([C@@H](C)O)NC(=O)c2csc(n2)-c2cc(O)c(-c3nc(C(=O)N(C)CCN(C)C)cs3)nc2-c2csc(n2)[C@@H]2COC(=O)c3c4c5c(cccc5n3O)COC(=O)[C@@H](O[C@H]3C[C@](C)(O)[C@H](N(C)C)[C@H](C)O3)[C@@H](OC4)[C@H](NC(=O)c3csc1n3)c1nc(cs1)C(=O)N2.O=C(O)C(F)(F)F` came in with a solubility in data set [1] of over 10000 µg/mL.
Compound `CO/C(C)=C1/NC(=O)[C@H]([C@@H](C)O)NC(=O)c2csc(n2)-c2cc(O)c(-c3nc(C(=O)N4CCN(C)CC4)cs3)nc2-c2csc(n2)[C@@H]2COC(=O)c3c4c5c(cccc5n3O)COC(=O)[C@@H](O[C@H]3C[C@](C)(O)[C@H](N(C)C)[C@H](C)O3)[C@@H](OC4)[C@H](NC(=O)c3csc1n3)c1nc(cs1)C(=O)N2.O=C(O)C(F)(F)F` had a solubility in data set [1] of over 10000 µg/mL.
`CO/C(C)=C1/NC(=O)[C@H]([C@@H](C)O)NC(=O)c2csc(n2)-c2cc(O)c(-c3nc(C(=O)NCCNC(N)=O)cs3)nc2-c2csc(n2)[C@@H]2COC(=O)c3c4c5c(cccc5n3O)COC(=O)[C@@H](O[C@H]3C[C@](C)(O)[C@H](N(C)C)[C@H](C)O3)[C@@H](OC4)[C@H](NC(=O)c3csc1n3)c1nc(cs1)C(=O)N2`: the values for the MIC with Staphylococcus aureus [2], against Streptococcus pneumoniae and in the data set on Enterococcus faecalis were 0.06 µg/mL (≈ 0.0412 µM), 0.0075 µg/mL (≈ 0.00516 µM) and 0.5 µg/mL (≈ 0.344 µM), respectively.
The compound `CO/C(C)=C1/NC(=O)[C@H]([C@@H](C)O)NC(=O)c2csc(n2)-c2cc(O)c(-c3nc(C(=O)NCCCN4CCOCC4)cs3)nc2-c2csc(n2)[C@@H]2COC(=O)c3c4c5c(cccc5n3O)COC(=O)[C@@H](O[C@H]3C[C@](C)(O)[C@H](N(C)C)[C@H](C)O3)[C@@H](OC4)[C@H](NC(=O)c3csc1n3)c1nc(cs1)C(=O)N2.O=C(O)C(F)(F)F` gave a solubility in data set [1] of over 10000 µg/mL.
Turning to `CO/C(C)=C1/NC(=O)[C@H]([C@@H](C)O)NC(=O)c2csc(n2)-c2cc(O)c(-c3nc(C(=O)NCCNC(=O)CN(C)C)cs3)nc2-c2csc(n2)[C@@H]2COC(=O)c3c4c5c(cccc5n3O)COC(=O)[C@@H](O[C@H]3C[C@](C)(O)[C@H](N(C)C)[C@H](C)O3)[C@@H](OC4)[C@H](NC(=O)c3csc1n3)c1nc(cs1)C(=O)N2.O=C(O)C(F)(F)F`, the solubility in data set [1] is over 10000 µg/mL.
Take `CO/C(C)=C1/NC(=O)[C@H]([C@@H](C)O)NC(=O)c2csc(n2)-c2cc(O)c(-c3nc(C(=O)NCCNC(=O)c4cc(O)cc(O)c4)cs3)nc2-c2csc(n2)[C@@H]2COC(=O)c3c4c5c(cccc5n3O)COC(=O)[C@@H](O[C@H]3C[C@](C)(O)[C@H](N(C)C)[C@H](C)O3)[C@@H](OC4)[C@H](NC(=O)c3csc1n3)c1nc(cs1)C(=O)N2`: the MIC against Staphylococcus aureus [2] and with Enterococcus faecalis was over 1 µg/mL throughout.
On to `CO/C(C)=C1/NC(=O)[C@H]([C@@H](C)O)NC(=O)c2csc(n2)-c2cc(O)c(-c3nc(C(=O)NCCCN(C)C)cs3)nc2-c2csc(n2)[C@@H]2COC(=O)c3c4c5c(cccc5n3O)COC(=O)[C@@H](O[C@H]3C[C@](C)(O)[C@H](N(C)C)[C@H](C)O3)[C@@H](OC4)[C@H](NC(=O)c3csc1n3)c1nc(cs1)C(=O)N2`, for which the MIC came to 0.06 µg/mL (≈ 0.0413 µM) against Staphylococcus aureus [2], 0.00095 µg/mL (≈ 0.000654 µM) against Streptococcus pneumoniae and 0.12 µg/mL (≈ 0.0826 µM) with Enterococcus faecalis. The ED99 with Staphylococcus aureus [3] was over 0.5 mg/kg.
`CO/C(C)=C1/NC(=O)[C@H]([C@@H](C)O)NC(=O)c2csc(n2)-c2cc(O)c(-c3nc(C(=O)N4CCN(CC(=O)N(C)C)CC4)cs3)nc2-c2csc(n2)[C@@H]2COC(=O)c3c4c5c(cccc5n3O)COC(=O)[C@@H](O[C@H]3C[C@](C)(O)[C@H](N(C)C)[C@H](C)O3)[C@@H](OC4)[C@H](NC(=O)c3csc1n3)c1nc(cs1)C(=O)N2.O=C(O)C(F)(F)F` registered a solubility in data set [1] of over 10000 µg/mL.
`CO/C(C)=C1/NC(=O)[C@H]([C@@H](C)O)NC(=O)c2csc(n2)-c2cc(O)c(-c3nc(C(=O)NCC(=O)N4CCN(C)CC4)cs3)nc2-c2csc(n2)[C@@H]2COC(=O)c3c4c5c(cccc5n3O)COC(=O)[C@@H](O[C@H]3C[C@](C)(O)[C@H](N(C)C)[C@H](C)O3)[C@@H](OC4)[C@H](NC(=O)c3csc1n3)c1nc(cs1)C(=O)N2.O=C(O)C(F)(F)F` had a solubility in data set [1] of over 10000 µg/mL.
With `CO/C(C)=C1/NC(=O)[C@H]([C@@H](C)O)NC(=O)c2csc(n2)-c2cc(O)c(-c3nc(C(=O)NCCNCC(O)CO)cs3)nc2-c2csc(n2)[C@@H]2COC(=O)c3c4c5c(cccc5n3O)COC(=O)[C@@H](O[C@H]3C[C@](C)(O)[C@H](N(C)C)[C@H](C)O3)[C@@H](OC4)[C@H](NC(=O)c3csc1n3)c1nc(cs1)C(=O)N2` (stereo partly specified), the results for the MIC in the data set on Staphylococcus aureus [2], against Streptococcus pneumoniae and in the data set with Enterococcus faecalis were 0.5 µg/mL (≈ 0.337 µM), 0.125 µg/mL (≈ 0.0841 µM) and 2 µg/mL (≈ 1.35 µM), respectively.
In the case of `C=C(NC(=O)c1csc(-c2nc3c(cc2O)-c2nc(cs2)C(=O)N[C@@H]([C@@H](C)O)C(=O)N/C(=C(\C)OC)c2nc(cs2)C(=O)N[C@@H]2c4nc(cs4)C(=O)N[C@@H](COC(=O)c4c5c6c(cccc6n4O)COC(=O)[C@@H](O[C@H]4C[C@](C)(O)[C@H](N(C)C)[C@H](C)O4)[C@H]2OC5)c2nc-3cs2)n1)C(N)=O.O=C(O)C(F)(F)F` [NOCATHIACIN I], the solubility in data set [1] was determined as 340 µg/mL.
